Experimental data published in ChEMBL document CHEMBL4177764 (J Med Chem, 2018).
Activity calls are given as the source filed them. No cut-off for these calls is given here.

Tests used:
[1] = target: T1, ALK tyrosine kinase receptor (Homo sapiens, UniProt Q9UM73); test: Induction of ALK degradation in human CHLA20 cells at 100 nM after 16 hrs in presence of ALK inhibitor TAE684 and ABCB1 inhibitor tariquidar by immunoblot method; type: cell-based
In short: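 CHLA20 cells were kept with 125 nM tariquidar and pre-treated for 2 h with DMSO, carfilzomib, MLN4924, pomalidomide, TAE684 or LDK378. A 16 h degrader treatment followed, with immunoblot readout of ALK.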
Target sequence in this assay (Q9UM73 19-1620 limits assumed): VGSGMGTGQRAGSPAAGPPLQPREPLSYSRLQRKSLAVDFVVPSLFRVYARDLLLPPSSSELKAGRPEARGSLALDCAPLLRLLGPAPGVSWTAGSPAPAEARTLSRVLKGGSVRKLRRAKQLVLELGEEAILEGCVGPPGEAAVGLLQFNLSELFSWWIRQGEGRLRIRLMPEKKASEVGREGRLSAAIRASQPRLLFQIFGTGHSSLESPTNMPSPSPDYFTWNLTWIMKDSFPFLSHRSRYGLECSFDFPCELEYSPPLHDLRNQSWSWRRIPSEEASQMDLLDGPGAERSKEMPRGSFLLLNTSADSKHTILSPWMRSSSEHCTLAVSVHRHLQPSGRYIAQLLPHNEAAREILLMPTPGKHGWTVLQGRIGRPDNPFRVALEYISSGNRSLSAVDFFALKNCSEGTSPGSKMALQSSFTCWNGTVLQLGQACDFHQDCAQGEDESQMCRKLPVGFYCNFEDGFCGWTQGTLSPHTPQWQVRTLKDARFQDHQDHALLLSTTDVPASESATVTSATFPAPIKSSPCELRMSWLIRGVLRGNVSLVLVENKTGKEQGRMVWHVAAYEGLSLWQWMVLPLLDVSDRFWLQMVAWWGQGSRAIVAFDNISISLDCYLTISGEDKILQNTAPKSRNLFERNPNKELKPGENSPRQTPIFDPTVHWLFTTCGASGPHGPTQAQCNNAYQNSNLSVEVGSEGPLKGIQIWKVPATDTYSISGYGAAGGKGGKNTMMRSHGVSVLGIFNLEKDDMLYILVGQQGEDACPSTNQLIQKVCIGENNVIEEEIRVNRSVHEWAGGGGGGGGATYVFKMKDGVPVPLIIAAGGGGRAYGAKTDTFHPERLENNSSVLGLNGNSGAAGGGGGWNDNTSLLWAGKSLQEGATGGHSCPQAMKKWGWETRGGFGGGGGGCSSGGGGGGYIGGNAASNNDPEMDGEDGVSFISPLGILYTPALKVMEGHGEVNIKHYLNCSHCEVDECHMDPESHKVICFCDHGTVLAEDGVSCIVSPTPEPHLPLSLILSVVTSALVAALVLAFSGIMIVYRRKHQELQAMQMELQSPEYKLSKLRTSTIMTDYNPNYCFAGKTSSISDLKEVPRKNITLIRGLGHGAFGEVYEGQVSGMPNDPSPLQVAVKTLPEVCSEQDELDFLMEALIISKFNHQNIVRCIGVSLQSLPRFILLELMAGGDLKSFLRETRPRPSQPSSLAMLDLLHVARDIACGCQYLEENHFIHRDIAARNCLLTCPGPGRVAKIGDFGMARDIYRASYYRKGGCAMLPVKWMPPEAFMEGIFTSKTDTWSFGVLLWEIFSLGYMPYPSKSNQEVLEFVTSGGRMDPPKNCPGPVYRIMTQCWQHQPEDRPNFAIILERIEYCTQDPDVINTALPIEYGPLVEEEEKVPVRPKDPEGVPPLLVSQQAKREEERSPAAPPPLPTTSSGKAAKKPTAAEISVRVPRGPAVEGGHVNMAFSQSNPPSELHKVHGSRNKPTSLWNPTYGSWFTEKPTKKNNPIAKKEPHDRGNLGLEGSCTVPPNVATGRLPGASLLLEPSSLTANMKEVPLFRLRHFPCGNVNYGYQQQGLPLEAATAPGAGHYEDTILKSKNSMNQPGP

[2] = target: T1, ALK tyrosine kinase receptor; test: Induction of ALK degradation in human NCI-H3122 cells at 250 nM after 4 hrs by immunoblot method; type: cell-based
Target sequence in this assay (Q9UM73 19-1620 limits assumed): as above

[3] = target: Focal adhesion kinase 1 (Homo sapiens) (UniProt Q05397); test: Induction of PTK2 degradation in human Kelly cells at 100 nM measured over 2 to 16 hrs by immunoblot method; type: cell-based
Sequence of Focal adhesion kinase 1 (Homo sapiens) (Q05397 2-1052 limits assumed): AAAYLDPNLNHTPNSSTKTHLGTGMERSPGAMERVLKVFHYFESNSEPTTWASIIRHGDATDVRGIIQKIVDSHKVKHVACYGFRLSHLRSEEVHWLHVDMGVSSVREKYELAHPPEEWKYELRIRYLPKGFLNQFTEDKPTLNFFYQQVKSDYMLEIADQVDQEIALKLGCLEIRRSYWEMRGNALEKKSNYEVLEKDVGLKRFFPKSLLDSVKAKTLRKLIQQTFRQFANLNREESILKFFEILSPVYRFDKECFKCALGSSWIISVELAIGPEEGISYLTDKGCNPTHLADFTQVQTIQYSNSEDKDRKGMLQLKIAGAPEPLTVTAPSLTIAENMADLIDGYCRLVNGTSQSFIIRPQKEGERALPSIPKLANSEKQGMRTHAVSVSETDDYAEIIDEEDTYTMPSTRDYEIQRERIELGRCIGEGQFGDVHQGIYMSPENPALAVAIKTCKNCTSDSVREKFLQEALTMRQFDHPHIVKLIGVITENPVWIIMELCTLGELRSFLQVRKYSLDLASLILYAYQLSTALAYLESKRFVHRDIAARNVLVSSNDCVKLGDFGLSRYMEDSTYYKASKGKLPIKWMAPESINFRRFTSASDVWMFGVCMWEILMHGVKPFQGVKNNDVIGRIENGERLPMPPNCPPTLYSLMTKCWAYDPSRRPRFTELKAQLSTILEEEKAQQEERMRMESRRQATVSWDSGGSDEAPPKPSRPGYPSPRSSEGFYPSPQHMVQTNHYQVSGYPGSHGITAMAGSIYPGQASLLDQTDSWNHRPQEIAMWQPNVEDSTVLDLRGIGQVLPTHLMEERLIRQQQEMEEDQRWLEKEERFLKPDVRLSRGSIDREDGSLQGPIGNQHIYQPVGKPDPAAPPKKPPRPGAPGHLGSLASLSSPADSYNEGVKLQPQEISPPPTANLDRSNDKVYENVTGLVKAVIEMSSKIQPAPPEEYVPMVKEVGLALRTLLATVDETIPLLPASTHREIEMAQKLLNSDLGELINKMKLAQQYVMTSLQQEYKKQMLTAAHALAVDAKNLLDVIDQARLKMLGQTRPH

[4] = tested on: KARPAS-299; test: Antiproliferative activity against human KARPAS299 cells after 72 hrs by CellTiter-Glo luminescent cell viability assay; type: functional, cell-based
[5] = target: T1, ALK tyrosine kinase receptor; test: Induction of ALK degradation in human CHLA20 cells at 100 nM after 4 hrs in presence of ABCB1 inhibitor tariquidar by immunoblot method; type: cell-based
In short: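 CHLA20 cells were co-treated with 125 nM tariquidar, then treated with 100 nM compound over a time course. ALK was read by immunoblot.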
Target sequence in this assay (Q9UM73 19-1620 limits assumed): as the sequence (Q9UM73 19-1620 limits assumed) above

[6] = target: T1, ALK tyrosine kinase receptor; test: Induction of ALK degradation in human KARPAS299 cells at 250 nM after 16 hrs in presence of ALK inhibitor LDK378 by immunoblot method; type: cell-based
Target sequence in this assay (Q9UM73 19-1620 limits assumed): as above

[7] = target: T1, ALK tyrosine kinase receptor; test: Induction of ALK degradation in human KARPAS299 cells at 250 nM after 16 hrs in presence of […] inhibitor MLN4924 by immunoblot method; type: cell-based
Target sequence in this assay (Q9UM73 19-1620 limits assumed): as above

[8] = species: Homo sapiens; test: Antiproliferative activity against human CHLA20 cells after 72 hrs in presence of ABCB1 inhibitor tariquidar by CellTiter-Glo luminescent cell viability assay; type: functional, cell-based
[9] = target: Tyrosine-protein kinase Fer (Homo sapiens) (UniProt P16591); test: Induction of FER degradation in human Kelly cells at 100 nM measured over 2 to 16 hrs by immunoblot method; type: cell-based
Sequence of Tyrosine-protein kinase Fer (Homo sapiens) (P16591 whole entry, looked up): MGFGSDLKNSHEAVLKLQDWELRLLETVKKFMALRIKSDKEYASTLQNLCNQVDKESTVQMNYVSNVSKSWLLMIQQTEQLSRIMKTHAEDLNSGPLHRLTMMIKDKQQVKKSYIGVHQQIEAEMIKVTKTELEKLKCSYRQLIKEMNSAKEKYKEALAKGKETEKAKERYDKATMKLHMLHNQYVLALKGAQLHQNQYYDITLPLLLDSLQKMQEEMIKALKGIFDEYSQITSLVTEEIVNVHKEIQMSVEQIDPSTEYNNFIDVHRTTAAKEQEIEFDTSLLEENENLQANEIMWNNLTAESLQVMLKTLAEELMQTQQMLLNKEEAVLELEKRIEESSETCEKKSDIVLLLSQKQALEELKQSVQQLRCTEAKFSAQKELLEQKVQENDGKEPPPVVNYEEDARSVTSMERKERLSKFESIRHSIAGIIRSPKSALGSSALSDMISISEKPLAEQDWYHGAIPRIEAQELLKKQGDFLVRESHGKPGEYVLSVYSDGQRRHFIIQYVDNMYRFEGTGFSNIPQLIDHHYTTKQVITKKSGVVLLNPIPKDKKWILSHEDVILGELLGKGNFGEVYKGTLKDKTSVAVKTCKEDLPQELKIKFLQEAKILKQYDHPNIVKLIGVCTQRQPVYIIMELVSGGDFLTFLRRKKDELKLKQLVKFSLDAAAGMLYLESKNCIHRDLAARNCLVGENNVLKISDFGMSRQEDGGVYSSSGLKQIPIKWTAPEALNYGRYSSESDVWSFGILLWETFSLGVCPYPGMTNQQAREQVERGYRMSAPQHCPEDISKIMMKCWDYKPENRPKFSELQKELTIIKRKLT

[10] = target: T2, Aurora kinase A (Homo sapiens) (UniProt O14965); test: Induction of aurora A degradation in human Kelly cells at 100 nM after 16 hrs in presence of pomalidomide by immunoblot method; type: cell-based
T2 sequence (whole entry): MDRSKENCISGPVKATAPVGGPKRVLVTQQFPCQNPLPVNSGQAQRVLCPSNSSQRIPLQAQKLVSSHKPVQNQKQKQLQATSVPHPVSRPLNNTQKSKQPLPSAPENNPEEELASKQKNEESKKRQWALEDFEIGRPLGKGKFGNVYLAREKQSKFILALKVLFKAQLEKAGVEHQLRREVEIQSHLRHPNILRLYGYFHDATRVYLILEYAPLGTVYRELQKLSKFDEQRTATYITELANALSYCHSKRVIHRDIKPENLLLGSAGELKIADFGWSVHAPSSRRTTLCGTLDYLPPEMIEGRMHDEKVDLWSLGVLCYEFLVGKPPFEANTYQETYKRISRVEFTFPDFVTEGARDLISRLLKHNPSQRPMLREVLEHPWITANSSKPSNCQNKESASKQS
In short: (§1)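 Cells were pre-treated for 2 h with DMSO, carfilzomib, MLN4924 or pomalidomide, then treated with compound for 16 h, with immunoblot read-out. CHLA20 cells also received 125 nM tariquidar throughout.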

[11] = target: Ribosomal protein S6 kinase alpha-1 (Homo sapiens) (UniProt Q15418); test: Induction of RPS6KA1 degradation in human Kelly cells at 100 nM measured over 2 to 16 hrs by immunoblot method; type: cell-based
Sequence of Ribosomal protein S6 kinase alpha-1 (Homo sapiens) (Q15418 whole entry): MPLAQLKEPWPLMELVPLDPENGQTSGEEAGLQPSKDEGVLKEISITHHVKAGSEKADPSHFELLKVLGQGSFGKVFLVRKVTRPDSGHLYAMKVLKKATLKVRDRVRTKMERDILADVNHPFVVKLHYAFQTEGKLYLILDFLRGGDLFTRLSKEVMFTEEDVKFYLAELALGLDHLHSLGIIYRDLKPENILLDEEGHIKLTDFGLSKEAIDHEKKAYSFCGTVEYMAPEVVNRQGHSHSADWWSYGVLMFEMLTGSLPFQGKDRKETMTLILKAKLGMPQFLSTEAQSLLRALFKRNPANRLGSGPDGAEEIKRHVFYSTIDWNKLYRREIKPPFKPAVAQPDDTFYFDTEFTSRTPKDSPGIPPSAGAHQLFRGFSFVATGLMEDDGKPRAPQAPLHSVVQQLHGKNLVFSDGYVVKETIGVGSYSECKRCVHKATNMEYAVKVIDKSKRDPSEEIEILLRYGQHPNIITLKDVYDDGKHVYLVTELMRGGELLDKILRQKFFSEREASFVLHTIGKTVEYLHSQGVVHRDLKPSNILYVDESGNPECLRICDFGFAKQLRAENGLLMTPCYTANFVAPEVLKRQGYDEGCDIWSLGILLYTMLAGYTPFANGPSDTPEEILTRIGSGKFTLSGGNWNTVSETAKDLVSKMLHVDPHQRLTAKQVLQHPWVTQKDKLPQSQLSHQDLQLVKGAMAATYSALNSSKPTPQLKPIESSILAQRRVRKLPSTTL

[12] = target: T1, ALK tyrosine kinase receptor; test: Induction of ALK degradation in human Kelly cells at 100 nM after 8 hrs by immunoblot method; type: cell-based
In short: (§2)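 Kelly cells were treated with 100 nM compound for varying times and lysed at each time point. ALK levels were read by immunoblot.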
Target sequence in this assay (Q9UM73 19-1620 limits assumed): as the sequence (Q9UM73 19-1620 limits assumed) above

[13] = tested on: SH-SY5Y; test: Antiproliferative activity against human SH-SY5Y cells after 72 hrs by CellTiter-Glo luminescent cell viability assay; type: functional, cell-based
[14] = target: T1, ALK tyrosine kinase receptor; test: Induction of ALK degradation in human Kelly cells at 100 nM after 4 hrs by immunoblot method; type: cell-based; in short: as §2
[15] = target: Focal adhesion kinase 1 (Homo sapiens) (UniProt Q05397); test: Induction of PTK2 degradation in human KARPAS299 cells at 0.01 to 1 uM after 16 hrs by immunoblot method; type: cell-based
[16] = target: Ribosomal protein S6 kinase alpha-1 (Homo sapiens) (UniProt Q15418); test: Induction of RPS6KA1 degradation in human KARPAS299 cells at 0.01 to 1 uM after 16 hrs by immunoblot method; type: cell-based
[17] = target: T2, Aurora kinase A (Homo sapiens); test: Induction of aurora A degradation in human NCI-H3122 cells at 250 nM after 16 hrs in presence of proteasome inhibitor carfilzomib by immunoblot method; type: cell-based
[18] = target: T2, Aurora kinase A (Homo sapiens); test: Induction of aurora A degradation in human CHLA20 cells at 100 nM after 16 hrs in presence of […] inhibitor MLN4924 and ABCB1 inhibitor tariquidar by immunoblot method; type: cell-based; in short: as §1
[19] = species: Homo sapiens; test: Antiproliferative activity against human CHLA20 cells after 72 hrs in presence of ABCB1 shRNA by CellTiter-Glo luminescent cell viability assay; type: functional, cell-based
[20] = target: T2, Aurora kinase A (Homo sapiens); test: Induction of aurora A degradation in human Kelly cells at 100 nM after 16 hrs in presence of […] inhibitor MLN4924 by immunoblot method; type: cell-based; in short: as §1
[21] = target: Ribosomal protein S6 kinase alpha-1 (Homo sapiens) (UniProt Q15418); test: Induction of RPS6KA1 degradation in human NCI-H3122 cells at 250 nM measured over 2 to 16 hrs by immunoblot method; type: cell-based
[22] = target: T1, ALK tyrosine kinase receptor; test: Induction of ALK degradation in human KARPAS299 cells at 250 nM after 16 hrs in presence of ALK inhibitor TAE684 by immunoblot method; type: cell-based
[23] = target: T2, Aurora kinase A (Homo sapiens); test: Induction of aurora A degradation in human CHLA20 cells at 100 nM after 16 hrs in presence of pomalidomide and ABCB1 inhibitor tariquidar by immunoblot method; type: cell-based; in short: as §1
[24] = target: T1, ALK tyrosine kinase receptor; test: Induction of ALK degradation in human KARPAS299 cells at 250 nM after 8 hrs by immunoblot method; type: cell-based
[25] = target: T1, ALK tyrosine kinase receptor; test: Induction of ALK degradation in human KARPAS299 cells at 250 nM after 16 hrs in presence of pomalidomide by immunoblot method; type: cell-based
[26] = tested on: SU-DHL-1; test: Antiproliferative activity against human SU-DHL1 cells after 72 hrs by CellTiter-Glo luminescent cell viability assay; type: functional, cell-based
[27] = target: T2, Aurora kinase A (Homo sapiens); test: Induction of aurora A degradation in human KARPAS299 cells at 250 nM after 16 hrs in presence of proteasome inhibitor carfilzomib by immunoblot method; type: cell-based
[28] = target: T1, ALK tyrosine kinase receptor; test: Induction of ALK degradation in human NCI-H3122 cells at 250 nM after 16 hrs in presence of […] inhibitor MLN4924 by immunoblot method; type: cell-based
[29] = target: T1, ALK tyrosine kinase receptor; test: Induction of ALK degradation in human Kelly cells after 16 hrs by immunoblot method; type: cell-based
In short: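 Kelly neuroblastoma cells (ABCB1-low) were given a 16 hr dose titration. ALK and Aurora A were then read by western blot. DC50 was determined from two independent experiments.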

[30] = target: T1, ALK tyrosine kinase receptor; test: Induction of ALK degradation in human Kelly cells at 100 nM after 16 hrs in presence of ALK inhibitor TAE684 by immunoblot method; type: cell-based
In short: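 Kelly cells were pre-treated for 2 h with DMSO, carfilzomib, MLN4924, pomalidomide, TAE684 or LDK378. Degrader treatment followed for 16 h, and ALK was read by immunoblot.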

SMILES	Activity [1]	Activity [2]	Activity [3]	Activity [4]	Activity [5]	Activity [6]	Activity [7]	Activity [8]	Activity [9]	Activity [10]	Activity [11]	Activity [12]	Activity [13]	Activity [14]	Activity [15]	Activity [16]	Activity [17]	Activity [18]	Activity [19]	Activity [20]	also measured
COc1cc(N2CCN(CCOCCOCCNC(=O)CNc3cccc4c3C(=O)N(C3CCC(=O)NC3=O)C4=O)CC2)ccc1Nc1ncc(Cl)c(Nc2ccccc2S(=O)(=O)C(C)C)n1 (stereo not given)	inactive	Active	Active	Active	Active	inactive	inactive	Active	Active	inactive	Active	Active	inactive	inactive	Active	Active	inactive	inactive	Active	inactive	Activity [21]: Active; Activity [22]: inactive; Activity [23]: inactive; Activity [24]: Active; Activity [25]: inactive; Activity [26]: Active; Activity [27]: inactive; Activity [28]: inactive; DC50 [29]: 50 nM; Activity [30]: inactive
Cc1cc(Nc2ncc(Cl)c(Nc3ccccc3S(=O)(=O)C(C)C)n2)c(OC(C)C)cc1C1CCN(CCOCCOCCNC(=O)CNc2cccc3c2C(=O)N(C2CCC(=O)NC2=O)C3=O)CC1 (stereo not given)	inactive	Active	Active	Active	Active	inactive	inactive	Active	Active	inactive	Active	Active	inactive	inactive	Active	Active	inactive	inactive	Active	inactive	Activity [21]: Active; Activity [22]: inactive; Activity [23]: inactive; Activity [24]: Active; Activity [25]: inactive; Activity [26]: Active; Activity [27]: inactive; Activity [28]: inactive; DC50 [29]: 50 nM; Activity [30]: inactive
